Experimental data taken from ChEMBL document CHEMBL3351720, “Design, synthesis and evaluation of benzoisothiazolones as selective inhibitors of PHOSPHO1” (Bioorg Med Chem Lett, 2014).

Columns and labels:
[1] = target: T1, Phosphoethanolamine/phosphocholine phosphatase (Homo sapiens, UniProt Q8TCT1); assay: Inhibition of PHOSPHO1 phosphoethanolamine activity (unknown origin) assessed as amount of inorganic phosphate release after 30 mins
T1 sequence (Q8TCT1 whole entry): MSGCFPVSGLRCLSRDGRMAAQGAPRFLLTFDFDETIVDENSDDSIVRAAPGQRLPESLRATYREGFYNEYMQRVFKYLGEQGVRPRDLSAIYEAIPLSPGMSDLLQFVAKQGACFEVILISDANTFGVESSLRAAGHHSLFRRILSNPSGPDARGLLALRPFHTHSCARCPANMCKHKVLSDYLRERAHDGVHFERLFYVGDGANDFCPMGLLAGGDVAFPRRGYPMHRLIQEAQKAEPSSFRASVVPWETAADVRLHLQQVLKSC

Phosphomannomutase 2 = target: T2, Phosphomannomutase 2 (Homo sapiens, UniProt O15305); assay: Inhibition of PMM2 (unknown origin)
T2 sequence (O15305 whole entry): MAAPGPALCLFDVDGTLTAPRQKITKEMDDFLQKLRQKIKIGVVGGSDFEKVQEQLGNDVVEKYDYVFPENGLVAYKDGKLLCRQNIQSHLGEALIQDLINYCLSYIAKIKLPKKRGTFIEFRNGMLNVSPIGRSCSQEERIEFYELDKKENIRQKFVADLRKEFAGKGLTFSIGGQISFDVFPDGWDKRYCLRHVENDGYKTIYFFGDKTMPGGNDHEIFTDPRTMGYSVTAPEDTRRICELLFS

[2] = target: T3, Mannose-6-phosphate isomerase (Homo sapiens, UniProt P34949); assay: Inhibition of phosphomannose isomerase (unknown origin)
T3 sequence (P34949 whole entry): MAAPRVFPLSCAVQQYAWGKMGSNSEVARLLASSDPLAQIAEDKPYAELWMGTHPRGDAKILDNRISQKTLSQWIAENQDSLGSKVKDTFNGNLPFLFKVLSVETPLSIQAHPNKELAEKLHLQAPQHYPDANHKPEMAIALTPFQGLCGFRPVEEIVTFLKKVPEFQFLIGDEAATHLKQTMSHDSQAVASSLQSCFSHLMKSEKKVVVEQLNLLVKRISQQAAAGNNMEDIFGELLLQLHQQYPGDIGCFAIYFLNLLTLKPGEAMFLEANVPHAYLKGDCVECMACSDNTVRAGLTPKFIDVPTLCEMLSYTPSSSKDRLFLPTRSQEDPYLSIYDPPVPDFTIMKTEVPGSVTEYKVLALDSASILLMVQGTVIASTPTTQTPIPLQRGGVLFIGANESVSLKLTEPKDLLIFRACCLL

[3] = target: T4, Alkaline phosphatase, tissue-nonspecific isozyme (Homo sapiens, UniProt P05186)
T4 sequence (P05186 whole entry): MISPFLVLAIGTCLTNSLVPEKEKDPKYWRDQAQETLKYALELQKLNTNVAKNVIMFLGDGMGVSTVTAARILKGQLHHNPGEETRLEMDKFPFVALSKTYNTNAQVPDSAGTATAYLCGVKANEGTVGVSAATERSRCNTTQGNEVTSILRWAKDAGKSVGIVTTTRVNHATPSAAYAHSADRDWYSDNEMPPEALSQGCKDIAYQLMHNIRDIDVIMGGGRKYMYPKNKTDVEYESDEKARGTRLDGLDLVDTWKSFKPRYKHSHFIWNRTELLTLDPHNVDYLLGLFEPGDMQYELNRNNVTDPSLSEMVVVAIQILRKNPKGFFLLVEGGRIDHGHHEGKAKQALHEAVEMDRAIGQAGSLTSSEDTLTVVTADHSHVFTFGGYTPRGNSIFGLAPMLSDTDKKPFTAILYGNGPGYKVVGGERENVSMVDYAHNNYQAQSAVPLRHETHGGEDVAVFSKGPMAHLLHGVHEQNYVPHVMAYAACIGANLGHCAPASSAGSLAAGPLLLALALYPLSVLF

[4] = Cytotoxicity against human Fa2N-4 cells after 24 hrs by ATP-lite 1-step assay; type: cell-based; settings: fa2n-4, 24 h, read-out: LC50 (the source's name)
[5] = Permeability of the compound at donor pH 6.2 and acceptor pH 7.4 by PAMPA; type: ADME
Summary of the method: (§1)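 PAMPA with the acceptor compartment at pH 7.4 and the donor at pH 5.0, 6.2 or 7.4. Permeability reported as ×10^-6 cm/s. Part of an in vitro ADME panel.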

[6] = Permeability of the compound at donor pH 7.4 and acceptor pH 7.4 by PAMPA; type: ADME; summary of the method: as §1
[7] = Metabolic stability in human plasma assessed as compound remaining at 1:1 1 x pH7.4 PBS measured at 3 hrs by LC-MS/MS analysis; type: ADME, cell-free; settings: pH 7.4, read-out: Stability
Summary of the method: (§2)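 Stability of each analogue was reported as % of compound remaining. For liver microsomes this was after 1 hr, with runs with and without NADPH. For plasma this was after 3 hrs in plasma mixed 1:1 with 1× PBS, pH 7.4. Both human and mouse matrices were used.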

[8] = Aqueous solubility of the compound in pH 6.2 pION buffer by UV kinetic solubility method; type: physicochemical
Summary of the method: (§3)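 Kinetic solubility in pION's buffer at pH 5.0, 6.2 or 7.4, reported in µg/ml. Part of an in vitro ADME panel.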

[9] = Inhibition of Streptococcus pneumoniae diphosphomevalonate decarboxylase assessed as conversion of (R)-5-diphosphomevalonate to ADP by fluorometry
[10] = Metabolic stability in mouse plasma assessed as compound remaining at 1:1 1 x pH7.4 PBS measured at 3 hrs by LC-MS/MS analysis; type: ADME, cell-free; settings: pH 7.4, read-out: Stability; summary of the method: as §2
[11] = Plasma protein binding in mouse at 1 uM by LC-MS analysis; type: ADME, cell-free; settings: read-out: PPB (converted)
Summary of the method: (§4)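 Read-out was % of compound bound in human or mouse plasma, each tested at 1 µM and 10 µM.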

[12] = Aqueous solubility of the compound in pH 7.4 pION buffer by UV kinetic solubility method; type: physicochemical; summary of the method: as §3
[13] = target: T5, Ectonucleotide pyrophosphatase/phosphodiesterase family member 1 (Homo sapiens, UniProt P22413); assay: Inhibition of NPP1 (unknown origin)
T5 sequence (P22413 whole entry): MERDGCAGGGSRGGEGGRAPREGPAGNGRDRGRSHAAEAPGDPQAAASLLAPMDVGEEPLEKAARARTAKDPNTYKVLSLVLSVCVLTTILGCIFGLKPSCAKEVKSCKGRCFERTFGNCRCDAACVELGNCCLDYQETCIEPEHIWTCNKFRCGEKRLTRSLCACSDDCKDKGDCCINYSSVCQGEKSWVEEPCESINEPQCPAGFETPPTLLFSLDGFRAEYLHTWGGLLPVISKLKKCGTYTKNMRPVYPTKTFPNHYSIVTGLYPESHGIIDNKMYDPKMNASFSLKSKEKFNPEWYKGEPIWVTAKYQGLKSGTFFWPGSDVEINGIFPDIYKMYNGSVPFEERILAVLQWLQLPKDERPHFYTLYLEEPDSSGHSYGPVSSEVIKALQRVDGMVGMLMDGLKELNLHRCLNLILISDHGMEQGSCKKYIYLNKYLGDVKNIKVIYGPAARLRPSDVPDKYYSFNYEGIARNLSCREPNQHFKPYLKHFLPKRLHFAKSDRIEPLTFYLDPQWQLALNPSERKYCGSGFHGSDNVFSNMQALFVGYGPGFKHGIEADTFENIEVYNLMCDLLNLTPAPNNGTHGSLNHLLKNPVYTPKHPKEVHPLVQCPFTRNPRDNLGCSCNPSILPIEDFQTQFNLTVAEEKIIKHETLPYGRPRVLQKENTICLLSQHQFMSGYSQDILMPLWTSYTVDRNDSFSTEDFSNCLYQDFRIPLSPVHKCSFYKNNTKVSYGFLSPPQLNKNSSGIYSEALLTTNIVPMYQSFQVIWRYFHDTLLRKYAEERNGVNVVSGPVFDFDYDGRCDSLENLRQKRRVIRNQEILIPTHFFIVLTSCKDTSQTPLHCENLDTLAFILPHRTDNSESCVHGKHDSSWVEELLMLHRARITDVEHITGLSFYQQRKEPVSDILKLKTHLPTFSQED

[14] = Plasma protein binding in human at 10 uM by LC-MS analysis; type: ADME, cell-free; settings: read-out: PPB (converted); summary of the method: as §4
[15] = Plasma protein binding in human at 1 uM by LC-MS analysis; type: ADME, cell-free; settings: read-out: PPB (converted); summary of the method: as §4
[16] = Metabolic stability in mouse liver microsomes measured at 1 uM after 1 hr at pH 7.4 by LC-MS/MS analysis; type: ADME; settings: read-out: Stability; summary of the method: as §2
[17] = Metabolic stability in human liver microsomes measured at 1 uM after 1 hr at pH 7.4 by LC-MS/MS analysis; type: ADME; settings: read-out: Stability; summary of the method: as §2
[18] = Metabolic stability in human plasma assessed as compound remaining at 1 x pH7.4 PBS measured at 3 hrs by LC-MS/MS analysis; type: ADME, cell-free; settings: pH 7.4, read-out: Stability; summary of the method: as §2
[19] = Metabolic stability in mouse plasma assessed as compound remaining at 1 x pH7.4 PBS measured at 3 hrs by LC-MS/MS analysis; type: ADME, cell-free; settings: pH 7.4, read-out: Stability; summary of the method: as §2
[20] = Plasma protein binding in mouse at 10 uM by LC-MS analysis; type: ADME, cell-free; settings: read-out: PPB (converted); summary of the method: as §4
[21] = Aqueous solubility of the compound in pH 5 pION buffer by UV kinetic solubility method; type: physicochemical; summary of the method: as §3
[22] = Permeability of the compound at donor pH 5.0 and acceptor pH 7.4 by PAMPA; type: ADME; summary of the method: as §1

## O=c1c2ccccc2sn1-c1cc(S(=O)(=O)N2CCOCC2)ccc1N1CCOCC1
[1]
  IC50: 1200 nM

## Cc1ccc(-n2sc3ccccc3c2=O)cc1S(=O)(=O)N1CCCCC1
Phosphomannomutase 2
  IC50: 11 µM

## Cc1ccc(C)c(-n2sc3ccccc3c2=O)c1
Phosphomannomutase 2
  IC50: > 20 µM
[1]
  IC50: 4000 nM

## O=c1c2ccccc2sn1-c1ccc(F)cc1
[2]
  IC50: 3.4 µM
Phosphomannomutase 2
  IC50: > 20 µM

## CN(C)C(=O)c1cccc(-n2sc3ccccc3c2=O)c1
[3]
  IC50: > 100 µM
[4]
  CC50: > 50 µM
[5]
  permeability: 92 ×10⁻⁶ cm/s
[6]
  permeability: 97 ×10⁻⁶ cm/s
[7]
  remaining at 3 h: 60%
[8]
  solubility kinetic: > 30 µg/mL
[9]
  IC50: 24 µM
[10]
  remaining at 3 h: 56.9%
[11]
  fraction unbound at 1 µM: 0.52
[12]
  solubility kinetic: > 30 µg/mL
[13]
  IC50: > 30 µM
[14]
  fraction unbound at 10 µM: 0.558
[15]
  fraction unbound at 1 µM: 0.587
[16]
  remaining at 1 h, 1 µM: 56.6%
[17]
  remaining at 1 h, 1 µM: 45.7%
[18]
  remaining at 3 h: 18.9%
[19]
  remaining at 3 h: 76.2%
[20]
  fraction unbound at 10 µM: 0.533
[21]
  solubility kinetic: > 30 µg/mL
[22]
  permeability: 94 ×10⁻⁶ cm/s

## O=c1c2ccccc2sn1-c1cccc(Cl)c1
Phosphomannomutase 2
  IC50: > 30 µM
